Values after ≈ are worked out from the molar mass of the structure shown.
What was measured:
[1] = tested on: Plasmodium falciparum; assay: Antimicrobial activity against Plasmodium falciparum NF54 infected in human RBC after 48 hrs by [3H]hypoxanthine incorporation assay; type: functional, organism-based
Summary of the method: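 Erythrocytic stage, drug-sensitive strain, in hypoxanthine-free RPMI 1640 with HEPES, NaHCO3, neomycin, Albumax, human A+ red cells at 2.5% haematocrit, 0.3% parasitaemia. Eleven 3-fold dilutions from 100 to 0.002 µg/mL; 37 °C, 4% CO2/3% O2/93% N2. ³H-hypoxanthine added at 48 h, further 24 h, then harvested and scintillation-counted. IC50 by linear regression; chloroquine control.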

[2] = Kinetic solubility of the compound in phosphate buffer at pH 6.5 by nephelometry; type: physicochemical; details: read-out: Kinetic_solubility
Summary of the method: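 DMSO stocks spiked into pH 6.5 phosphate buffer or 0.01 M HCl (about pH 2.0), final DMSO 1% (v/v). Solubility range determined by nephelometry.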

[3] = Partition coefficient, log D of the compound at pH 7.4 by HPLC analysis; type: physicochemical; details: octanol/water
Summary of the method: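 Chromatographic gradient HPLC: mobile phase 50 mM ammonium acetate pH 7.4 (or ammonium formate pH 3.0) with an acetonitrile gradient of 0–100% over 10 min; UV detection at 220 and 254 nm.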

[4] = tested on: L6; assay: Cytotoxicity against rat L6 cells after 70 hrs by Alamar blue assay; type: cell-based; details: L6, 70 h
Summary of the method: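 4000 L-6 cells per well in RPMI 1640 with L-glutamine and 10% FBS. Eleven 3-fold dilutions from 100 to 0.002 µg/mL for 70 h; Alamar Blue 2 h, fluorescence at ex 536/em 588 nm. IC50 by linear regression from sigmoidal curves; podophyllotoxin control.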

[5] = Selectivity index, ratio of IC50 for rat L6 cells to IC50 for Trypanosoma brucei rhodesiense STIB 900 bloodstream form; type: toxicity, cell-based; details: read-out: Ratio IC50
Summary of the method: (§1)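 Bloodstream forms (4×10³/well) in MEM with 25 mM HEPES, extra glucose, non-essential amino acids, 0.2 mM 2-mercaptoethanol, 1 mM pyruvate and 15% heat-inactivated horse serum. Eleven 3-fold dilutions from 100 to 0.002 µg/mL, 70 h at 37 °C/5% CO2; Alamar Blue 2 h, fluorescence at ex 536/em 588 nm; IC50 by linear regression; melarsoprol control. SI relative to L6 cells.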

[6] = tested on: Trypanosoma brucei brucei; assay: Antitrypanosomal activity against Trypanosoma brucei brucei 427 bloodstream form after 48 hrs by Alamar blue assay; type: functional, organism-based; details: Trypanosoma brucei, 427, 48 h
Summary of the method: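 Bloodstream parasites in 384-well plates, 24 h preincubation at 37 °C/5% CO2. DMSO dilutions diluted 1:21 in DMEM and added to give final 41.67 to 0.0004 µM; 48 h incubation. 70% Alamar Blue in HMI-9 + 10% FCS added, 2 h at 37 °C then 22 h at room temperature; read at ex 535/em 590 nm.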

[7] = Selectivity index, ratio of IC50 for rat L6 cells to IC50 for Trypanosoma cruzi Tulahuen C2C4 amastigote stage; type: toxicity, cell-based; details: read-out: Ratio IC50
[8] = tested on: Trypanosoma cruzi; assay: Antitrypanosomal activity against Trypanosoma cruzi Tulahuen C2C4 amastigotes infected in rat L6 cells after 96 hrs by beta-galactosidase reporter gene assay; type: functional, organism-based; details: Tulahuen C2C4, L6, 96 h
Summary of the method: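 L-6 cells (2000/well, RPMI 1640 + 10% FBS, 2 mM L-glutamine) infected after 24 h with 5000 LacZ-expressing trypomastigotes. At 48 h the medium was replaced with eleven 3-fold drug dilutions (100 to 0.002 µg/mL). After 96 h, CPRG/Nonidet substrate added, colour read at 540 nm after 2–6 h. IC50 by linear regression from sigmoidal curves; benznidazole control.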

[9] = Kinetic solubility of the compound in phosphate buffer at pH 2 by nephelometry; type: physicochemical; details: read-out: Kinetic_solubility
[10] = Selectivity index, ratio of IC50 for HEK293 cells to IC50 for Trypanosoma brucei brucei 427 bloodstream form; type: toxicity, cell-based; details: human, read-out: Ratio IC50
Summary of the method: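 HEK293 cells (55 µL of 72,727 cells/mL in DMEM + 10% FCS) in 384-well plates, 24 h at 37 °C/5% CO2. Drug diluted 1:21 from DMSO, final 83.34 to 0.0004 µM, 48 h. […] SI relative to T. b. brucei.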

[11] = Half life in human liver microsomes at 1 uM by LC-MS analysis; type: ADME, Microsome
Summary of the method: (§2)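 Compound at 1 µM final (1 in 500 dilution of stock) incubated at 37 °C with human liver microsomes in 0.1 M phosphate buffer pH 7.4, 0.4 mg/mL protein. First-order depletion rate from exponential decay fit used to derive in vitro CLint and half-life; predicted hepatic extraction ratio from scaled CLint with liver blood flow 20.7 mL/min/kg.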

[12] = Intrinsic clearance in human liver microsomes at 1 uM after 60 mins by LC-MS analysis; type: ADME, Microsome; details: read-out: CLH; summary of the method: as §2
[13] = tested on: Trypanosoma brucei rhodesiense; assay: Antitrypanosomal activity against Trypanosoma brucei rhodesiense STIB 900 bloodstream form after 70 hrs by Alamar blue assay; type: functional, organism-based; details: STIB 900, 70 h; summary of the method: as §1
[14] = tested on: Leishmania donovani; assay: Antimicrobial activity against Leishmania donovani MHOM/ET/67/L82 amastigote form after 70 hrs by Alamar blue assay; type: functional, organism-based; details: MHOM/ET/67/L82, 70 h
Summary of the method: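 Axenic amastigotes grown at 37 °C in SM medium pH 5.4 with 10% heat-inactivated FBS, 5% CO2; 10⁵ parasites per well exposed to eleven 3-fold dilutions (100 to 0.002 µg/mL) for 70 h. Alamar Blue (resazurin) added for 2–4 h, fluorescence read at ex 536/em 588 nm. IC50 by linear regression from sigmoidal curves; miltefosine control.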

[15] = tested on: Leishmania donovani; assay: Antimicrobial activity against Leishmania donovani amastigote form infected in mouse peritoneal macrophage after 96 hrs by Giemsa staining method; type: functional, organism-based
Summary of the method: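 Mouse peritoneal macrophages (4×10⁴/well, RPMI 1640 + 10% heat-inactivated FBS) infected after 24 h with 1.2×10⁵ axenic amastigotes; free parasites removed at 4 h, drug dilutions added next day. After 96 h, methanol fixation and 10% Giemsa staining; infected and non-infected macrophages counted, % reduction in parasite burden vs controls, IC50 by linear regression; miltefosine control.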

IC50 [1] [µM] | solubility kinetic [2] [µg/mL] | logD [3] | IC50 [6] [nM] | IC50 [8] [nM] | solubility kinetic [9] [µg/mL] | half-life at 1 µM [11] [min] | microsomal CLint at 1 µM [12] [µL/min/mg] | IC50 [13] [nM] | IC50 [15] [µM] | SMILES | IC50 [4] [µM] | selectivity ratio [5] | selectivity ratio [7] | selectivity ratio [10] | IC50 [14] [nM]
7.8 | 1.6 (≈ 4.71 µM) | 2.7 | 220 | 230 | 1.6 (≈ 4.71 µM) | 7 | 258 | 590 |  | O=C(Nc1ccc(Cl)c(-c2nc3ncccc3o2)c1)c1ccco1 | 23 | 39 | 99 | > 345 | 1800
4.9 |  |  | 300 | 260 |  |  |  | 91 | 12 | O=C(Nc1ccc(Cl)c(-c2nc3ncccc3o2)c1)c1ccoc1 | 65 | > 700 |  | 160 | 340

From ChEMBL document CHEMBL2407056, “3-(Oxazolo[4,5-b]pyridin-2-yl)anilides as a novel class of potent inhibitors for the kinetoplastid Trypanosoma brucei, the causative agent for human African trypanosomiasis” (Eur J Med Chem, 2013)
